{"source": "paper PMC4822987", "about": "(Acta crystallographica. Section F, Structural biology …, 2016)", "key": {"[1]": {"target": "Leishmania mexicana arginase (LmARG) (Leishmania mexicana, UniProt Q6TUJ5)", "test": "Inhibitory activity assay, colorimetric arginase activity", "format": "biochemical", "outline": "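Recombinant LmARG (1 µM) started the reaction in 50 mM EPPS pH 8.0 with 100 µM MnCl2 and 30 mM L-arginine at 21°C. After 20 min it was stopped with H2SO4/H3PO4 acid plus α-isonitrosopropiophenone dye, then heated at 90°C for 1 h. Urea was read at 550 nm. Ki came from IC50 via Cheng–Prusoff, with Km from 0.5–150 mM arginine.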"}, "human arginase II": {"test_system": "human arginase II", "conditions": "relative to ABH, ref Golebiowski et al., 2013; cited from earlier work"}, "human arginase I": {"test_system": "human arginase I", "conditions": "relative to ABH, ref Van Zandt et al., 2013; cited from earlier work"}, "S. mansoni arginase": {"test_system": "S. mansoni arginase", "conditions": "relative to ABH, ref Hai et al., 2014; cited from earlier work"}}}
{"smiles": "N[C@@H](CCCCB(O)O)C(=O)O", "note": "[ABH, 2-(S)-amino-6-boronohexanoic acid, reference compound]", "values": [{"measurement": "IC50", "setting": "[1]", "result": "1.3 ± 0.2", "unit": "µM"}, {"measurement": "Ki", "setting": "[1]", "result": "0.9 ± 0.1", "unit": "µM"}]}
{"smiles": "N[C@](CCCCB(O)O)(CCN1CCCCC1)C(=O)O", "note": "[ABHPE, (R)-2-amino-6-borono-2-[2-(piperidin-1-yl)ethyl]hexanoic acid]", "values": [{"measurement": "improved inhibitory potency in comparison with parent inhibitor ABH", "setting": "human arginase II", "result": 3.8, "unit": "fold"}, {"measurement": "improved inhibitory potency (IC50) in comparison with parent inhibitor ABH", "setting": "human arginase I", "result": 6.5, "unit": "fold"}, {"measurement": "improved affinity in comparison with parent inhibitor ABH", "setting": "S. mansoni arginase", "result": 5.0, "unit": "fold"}, {"measurement": "IC50", "setting": "[1]", "result": "2.1 ± 0.3", "unit": "µM"}, {"measurement": "Ki", "setting": "[1]", "result": "1.4 ± 0.2", "unit": "µM"}]}
{"smiles": "N[C@@](CCCCB(O)O)(C(=O)O)C1CCN(Cc2ccc(Cl)c(Cl)c2)CC1", "note": "(racemic) [ABHDP, (R)-2-amino-6-borono-2-[1-(3,4-dichlorobenzyl)piperidin-4-yl]hexanoic acid]", "values": [{"measurement": "improved inhibitory potency in comparison with parent inhibitor ABH", "setting": "human arginase II", "result": 7.4, "unit": "fold"}, {"measurement": "improved inhibitory potency (IC50) in comparison with parent inhibitor ABH", "setting": "human arginase I", "result": 7.4, "unit": "fold"}, {"measurement": "improved affinity in comparison with parent inhibitor ABH", "setting": "S. mansoni arginase", "result": 2.4, "unit": "fold"}, {"measurement": "IC50", "setting": "[1]", "result": "1.7 ± 0.4", "unit": "µM"}, {"measurement": "Ki", "setting": "[1]", "result": "1.1 ± 0.3", "unit": "µM"}]}
